Publication PMC4657471 (Pest Management Science, 2014)
Like-named read-outs stand apart in the source and are kept apart here.

Legend:
B. tabaci CYP6CM1 = test: Metabolism of insecticides by recombinant CYP6CM1 microsomes; assay type: in vitro ADME, Bemisia tabaci; conditions: 20 µM insecticide; 4 h at 30 °C; NADPH-regenerating system; UPLC-MS
In short: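 B. tabaci CYP6CM1 and Drosophila NADPH CPR were baculovirus-expressed in Sf9 cells and run as microsomes (0.2 mg mL−1 total protein) in 0.1 M K-phosphate. Regenerating system: 1.3 mM NADP+, 3.3 mM glucose-6-phosphate, 3.3 mM MgCl2, 0.4 U mL−1 G6PDH. Insecticide 20 µM, 30 °C, 4 h, triplicates, no-NADPH control. Quenched with acetonitrile (50% final), centrifuged, parent loss measured by UPLC–MS/MS in positive ion mode.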

[1] = test system: lettuce aphids (Nasonovia ribisnigri); test: Field trials against lettuce aphids; assay type: in vivo; conditions: seven lettuce field trials, foliar spray, rate g ha^−1: flupyradifurone 125, pymetrozine 200, thiacloprid 96, spirotetramat 75; for Efficacy (%) 6–10 DAA: 6–10 days after application; for Efficacy (%) 13–15 DAA: 13–15 days after application
In short: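 Seven lettuce field trials in the EU maritime zone, each including commercial formulated standard insecticides for comparison. Treatments were replicated 3–4 times per trial, with aphid infestations above economic threshold levels. Efficacy was assessed at various intervals after spraying by scoring surviving aphids.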

[2] = test system: endogenously expressed insect nAChRs; test: Whole-cell voltage clamp electrophysiology on isolated neurons; assay type: cell-based, Spodoptera frugiperda; conditions: for relative agonist efficacy: relative to the amplitude elicited by 1 mM of acetylcholine, holding potential −70 mV
[3] = Reproductive and developmental toxicity; conditions: technical flupyradifurone
[4] = test system: tomato plants (Solanum lycopersicum L.); test: Plant uptake and translocation by phosphor imaging; conditions: [14C]-labelled, SL200; tomato plants harvested 1 day after soil drench
In short: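 Test compound was [pyridinylmethyl-14C]-labelled in SL200 and drenched at 24 mg AI plant−1 onto 21-day-old tomato in 5 L pots of sandy loam at 80–90% water-holding capacity. Plants were kept at 21/16 °C day/night with 14 h light and 60–70% RH. Shoots were cut at the soil surface, pressed, dried 24 h at 50 °C and exposed 6 days to phosphor imaging plates.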

Honey bee [5] = test: Honey bee foliage residue test; assay type: in vivo; conditions: at 205 g ha^−1
Bemisia tabaci = test: Whitefly adult leaf-dip bioassay; assay type: in vivo; conditions: for mortality at 16 µg/mL: Bemisia tabaci
In short: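 Adult B. tabaci, including neonicotinoid-resistant biotype B (Unai, Brazil, 2009). Cotton leaf discs (3.5 cm) were dipped 5 s in solutions made up in 0.02% Triton X-100, with diluent alone for controls. Discs were air-dried and laid on 12 g L−1 agar under ventilated lids. Three replicates per concentration, 20–30 females each, held at 22–24 °C; adult mortality scored after 72 h.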

Honey bee [6] = test: Honey bee acute oral toxicity; assay type: in vivo; conditions: technical flupyradifurone
Bumblebee = Bumblebee acute contact toxicity; assay type: in vivo; conditions: technical flupyradifurone
rat [7] = test: Acute dermal toxicity; assay type: in vivo; conditions: technical flupyradifurone
Myzus persicae = test: Speed of action: suppression of aphid honeydew excretion on oilseed rape; assay type: in vivo; conditions: SL200, 75 g AI ha^−1 foliar on oilseed rape
In short: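 Susceptible M. persicae (strain NS): 100 aphids per plant on the abaxial leaf side of […] oilseed rape (six leaves). Sprayed 50 cm above the canopy with a track sprayer at 75 g AI ha−1 SL200 in 300 L ha−1 water; water controls; two replicates; 22 °C, 60–70% RH. Filter papers under the leaves were changed every 30 min up to 240 min and stained with ninhydrin; honeydew spot area was expressed as suppression relative to preapplication.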

Honey bee [8] = test: Honey bee long-term field studies in oilseed rape; assay type: in vivo; conditions: 205 g AI ha^−1 in oilseed rape, full bloom and bees actively foraging
[9] = Aquatic invertebrate acute toxicity; conditions: Daphnia, in vivo
Honey bee [10] = test: Honey bee acute contact toxicity; assay type: in vivo; conditions: technical flupyradifurone
Eye irritation = conditions: technical flupyradifurone
Earthworm (Eisenia) = test: Earthworm 14 day toxicity; assay type: in vivo
Carcinogenicity = conditions: technical flupyradifurone
Skin irritation = conditions: technical flupyradifurone
Aquatic plant toxicity = conditions: algae, in vivo
Fish acute toxicity = conditions: rainbow trout, in vivo
rat [11] = test: Acute inhalation toxicity; assay type: in vivo; conditions: technical flupyradifurone
Mutagenicity = conditions: technical flupyradifurone

CC(c1ccc(C(F)(F)F)nc1)S(C)(=O)=NC#N (centres unmarked) [sulfoxaflor]
degradation of parent compound by CYP6CM1 microsomes (B. tabaci CYP6CM1): not depleted at all

N#C/N=C1\SCCN1Cc1ccc(Cl)nc1 [Thiacloprid, thiacloprid]
Efficacy (%) 6–10 DAA [1]: 88% | Efficacy (%) 13–15 DAA [1]: 72%

CC1=NNC(=O)N(/N=C/c2cccnc2)C1 [Pymetrozine, pymetrozine]
degradation of parent compound by CYP6CM1 microsomes (B. tabaci CYP6CM1): 70 ± 6% | Efficacy (%) 6–10 DAA [1]: 79% | Efficacy (%) 13–15 DAA [1]: 57%

CCOC(=O)OC1=C(c2cc(C)ccc2C)C(=O)N[C@]12CC[C@@H](OC)CC2 [Spirotetramat, spirotetramat]
degradation of parent compound by CYP6CM1 microsomes (B. tabaci CYP6CM1): not depleted at all | Efficacy (%) 6–10 DAA [1]: 90% | Efficacy (%) 13–15 DAA [1]: 98%

O=C1C=C(N(Cc2ccc(Cl)nc2)CC(F)F)CO1 [Flupyradifurone, 4-{[(6-Chloropyridine-3-yl)methyl] (2,2-difluoroethyl)amino}furan-2 (5H)-one]
type of action on nAChRs ([2]; isolated S. frugiperda neurons): partial agonist | relative agonist efficacy [2]: 0.56 | Reproductive and developmental toxicity [3]: No concern | root uptake and distribution after drench application [4]: fast root uptake | Honey bee foliage residue (Honey bee [5]): No effects at 205 g ha^−1 | mortality at 16 µg/mL (Bemisia tabaci; read-out: adult mortality): 50% | mortality at 16 µg/mL (Bemisia tabaci; read-out: nymph mortality): 100% | Honey bee acute oral LD50 (Honey bee [6]): 1200 ng bee^−1 | degradation of parent compound by CYP6CM1 microsomes (B. tabaci CYP6CM1): not depleted at all | Bumblebee acute contact LD50 (Bumblebee): >100 µg bee^−1 | Acute dermal toxicity, rat LD50 (rat [7]): >2000 mg kg^−1 body weight | time to feeding (honeydew excretion) stop after spray application (Myzus persicae; aphids on abaxial leaf side): ≤ 2 h | aphid mortality two days after application (Myzus persicae; data not shown): all aphids were dead | Honey bee long-term field studies (Honey bee [8]): No adverse effects | EC50 [9]: > 77.6 µg/mL | Honey bee acute contact LD50 (Honey bee [10]): >100 µg bee^−1 | Eye irritation (Eye irritation): Non-irritant | Earthworm (Eisenia) 14 day LC50 (Earthworm (Eisenia)): 193 mg kg^−1 dry weight soil | Carcinogenicity (Carcinogenicity): Not a carcinogen | Skin irritation (Skin irritation): Non-irritant | EC50 (Aquatic plant toxicity): > 80 µg/mL | LC50 (Fish acute toxicity): > 74.2 µg/mL | Efficacy (%) 6–10 DAA [1]: 96% | Efficacy (%) 13–15 DAA [1]: 83% | Acute inhalation toxicity, rat LC50 (rat [11]): >4671 mg m^−3 | Mutagenicity (Mutagenicity): Not a mutagen

O=[N+]([O-])NC1=NCCN1Cc1ccc(Cl)nc1 [Imidacloprid, imidacloprid, reference compound]
relative agonist efficacy [2]: 0.15 | response of adult females (Bemisia tabaci; B. tabaci B-type strain (Unai, Brazil), concentrations of 1000 mg L^−1): do not respond at all | degradation of parent compound by CYP6CM1 microsomes (B. tabaci CYP6CM1): 23 ± 1%
